Experimental data gathered from unrelated publications.
Each line is one published result; the experiments were not run side by side.

SMILES	test system	conditions	Cmax
O=C(C=Cc1ccccc1)Nc1cc(-c2ccnc(N3CCC(O)CC3)c2)ccn1	female Sprague-Dawley rat, plasma	intravenous, 5 mg/kg	324 ng/mL
CC(=Nc1ccc(N=Cc2cnccn2)cc1)N(C)C	male Sprague-Dawley rat, plasma	oral, 200 mg/kg	397 ng/mL
COc1ccc2cc3n(c(=O)c2c1OC)CCc1cc2c(cc1-3)OCO2	male Sprague-Dawley rat, blood	oral, 50 mg/kg	233 ng/mL
CC1(CN)CCN(c2cnc3c(Sc4ccncc4Cl)n[nH]c3n2)CC1	male Sprague-Dawley rat, plasma	oral, 10 mg/kg	142 ng/mL
O=C1CC[C@H](N2Cc3cc(N4CCN(CC5CCN(c6ccc([C@@H]7c8ccc(O)cc8CC[C@@H]7c7ccccc7)cc6)CC5)CC4)ccc3C2=O)C(=O)N1	male Sprague-Dawley rat, plasma	oral, 20 mg/kg, fed	1040 ng/mL
Cc1c(C(=O)O)ccc2c3n(nc12)[C@@H]1[C@H](C3)N(CC2CC2)[C@@]2(C(=O)Nc3cc(Cl)ccc32)[C@H]1c1cccc(Cl)c1F	male rat, plasma	oral, 2 mg/kg	5.7 µM
N#C[C@@]12C[C@@H]1[C@@H](n1cnc3c(N[C@@H](C4CCC4)C4CC4)nc(I)nc31)[C@H](O)[C@@H]2O	male Wistar rat, plasma	oral, 1 mg/kg	6.73 ng/mL
C[C@H]1[C@@H](O)O[C@@H]2O[C@@]3(C)CC[C@H]4[C@H](C)CC[C@@H]1[C@@]24OO3	Sprague-Dawley rat, plasma	oral, 10 mg/kg	227 ng/mL
O=C1c2ccncc2C(=O)c2c1[nH]c1ccccc21	rat, plasma	intravenous, 1 mg/kg, single dose	3.25 µM
Nc1ccc(/C=C/C(=O)NCc2cc3cc(-c4ccc(C(=O)N5CCC(F)(F)CC5)cc4)cc(-c4ccc(F)cc4)c3o2)cn1	rat, plasma	oral, 3 mg/kg	5990 ng/mL
O=c1cc(-c2ccc(O)c(O)c2)oc2cc(O)cc(O)c12	male Sprague-Dawley rat, plasma	oral, 30 mg/kg	40.1 ng/mL
